ChEMBL document CHEMBL4364306, “Structure-activity relationships of thiazole and benzothiazole derivatives as selective cannabinoid CB2 agonists with in vivo anti-inflammatory properties” (Eur J Med Chem, 2019)
Calls of active or inactive are those of the source. No cut-off for these calls is given here.

Legend:
Cannabinoid receptor 1 [1] = target: T1, Cannabinoid receptor 1 (Homo sapiens, UniProt P21554); assay: Agonist activity at N-terminal Flag epitope tagged CB1 (unknown origin) expressed in HTLA cells assessed as increase of beta-arrestin recruitment by Tango assay; type: cell-based
T1 sequence (P21554 whole entry): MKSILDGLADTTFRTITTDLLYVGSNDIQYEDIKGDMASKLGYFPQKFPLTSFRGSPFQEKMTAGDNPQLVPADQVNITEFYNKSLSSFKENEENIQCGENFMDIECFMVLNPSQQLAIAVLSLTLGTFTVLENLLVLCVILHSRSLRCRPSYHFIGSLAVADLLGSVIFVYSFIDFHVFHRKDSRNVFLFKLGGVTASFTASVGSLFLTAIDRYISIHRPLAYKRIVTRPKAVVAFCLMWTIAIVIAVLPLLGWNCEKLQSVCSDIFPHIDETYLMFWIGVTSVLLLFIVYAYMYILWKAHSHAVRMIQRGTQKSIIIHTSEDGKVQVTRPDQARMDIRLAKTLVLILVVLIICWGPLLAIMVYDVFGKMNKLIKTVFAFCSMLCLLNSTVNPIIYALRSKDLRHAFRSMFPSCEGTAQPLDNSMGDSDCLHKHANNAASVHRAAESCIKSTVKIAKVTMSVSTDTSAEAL
Summary of the method: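 HTLA cells transfected overnight with GPCR Tango constructs, plated at 15,000 cells/well in DMEM with 1% dFBS and allowed to recover at least 6 h. Compounds in Tango buffer (20 mM HEPES, 1x HBSS, pH 7.40) added overnight, full concentration-response up to 30 µM against CP-55,940 as reference agonist. BrightGlo reagent added for 20 min at room temperature in the dark, then luminescence read.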

Cannabinoid receptor 2 [2] = target: T2, Cannabinoid receptor 2 (Homo sapiens, UniProt P34972); assay: Antagonist activity at N-terminal Flag epitope tagged CB2 (unknown origin) expressed in HTLA cells assessed as decrease in CP55940-induced beta-arrestin recruitment pretreated with non-selective cannabinoid receptor agonist CP55940 for 30 mins and measured after 20 mins by Tango assay; type: cell-based
T2 sequence (P34972 whole entry): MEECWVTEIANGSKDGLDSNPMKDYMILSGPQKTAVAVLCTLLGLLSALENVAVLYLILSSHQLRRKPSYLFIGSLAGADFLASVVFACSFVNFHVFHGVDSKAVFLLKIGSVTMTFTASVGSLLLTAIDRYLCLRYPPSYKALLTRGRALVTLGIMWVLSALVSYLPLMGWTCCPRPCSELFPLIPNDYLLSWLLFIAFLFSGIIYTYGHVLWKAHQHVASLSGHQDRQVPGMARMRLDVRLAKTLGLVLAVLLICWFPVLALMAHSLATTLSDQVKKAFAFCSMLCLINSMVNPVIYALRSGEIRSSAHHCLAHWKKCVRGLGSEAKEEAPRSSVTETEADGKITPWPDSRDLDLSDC

Mus musculus [3] = assay: Anti-inflammatory activity in Swiss albino mouse model of DSS-induced acute colitis as TNFalpha level in colon tissue at 10 mg/kg, ip administrated for 7 days by ELISA (reference value: 102.4 +/- 5.043 pg/mg); type: functional
Mus musculus [4] = assay: Anti-colitis activity in Swiss albino mouse model of DSS-induced acute colitis assessed as reduction in DSS-induced oedema in colon at 10 mg/kg, ip administrated for 7 days by H and E staining based light microscopic method; type: functional, organism-based
Summary of the method: (§1)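 DSS colitis (3% DSS, 7 days) in male Swiss albino mice with daily ip 10 mg/kg in 4% DMSO/2% tween/saline. Distal colon fixed in 10% formol saline 24 h, paraffin-embedded, 4 µm sections, H&E, light microscopy scored for epithelial ulceration/desquamation, mucosal and submucosal infiltration, submucosal oedema, haemorrhage, lymphoid hyperplasia.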

Mus musculus [5] = assay: Anti-colitis activity in Swiss albino mouse model of DSS-induced acute colitis assessed as reduction in DSS-induced inflammatory cells infiltration in the submucosa in colon at 10 mg/kg, ip administrated for 7 days by H and E staining based light microscopic method; type: functional, organism-based; summary of the method: as §1
Cannabinoid receptor 2 [6] = target: T2, Cannabinoid receptor 2; assay: Displacement of [3H]CP55940 from recombinant human CB2R expressed in HEK293 cell membranes at 10 uM incubated for 90 mins relative to control
Mus musculus [7] = assay: Anti-colitis activity in Swiss albino mouse model of DSS-induced acute colitis assessed as reduction in DSS-induced haemorrhage in colon at 10 mg/kg, ip administrated for 7 days by H and E staining based light microscopic method; type: functional, organism-based; summary of the method: as §1
Cannabinoid receptor 1 [8] = target: T1, Cannabinoid receptor 1; assay: Displacement of [3H]CP55940 from recombinant human CB1R expressed in HEK293 cell membranes at 10 uM incubated for 90 mins relative to control
Mus musculus [9] = assay: Anti-colitis activity in Swiss albino mouse model of DSS-induced acute colitis assessed as reduction in DSS-induced desquamation in lining of mucosal epithelium in colon tissue at 10 mg/kg, ip administrated for 7 days by H and E staining based light microscopic method; type: functional, organism-based; summary of the method: as §1
Mus musculus [10] = assay: Anti-colitis activity in Swiss albino mouse model of DSS-induced acute colitis assessed as reduction in DSS-induced ulceration in distal part of colon at 10 mg/kg, ip administrated for 7 days by H and E staining based light microscopic method; type: functional, organism-based; summary of the method: as §1
Cannabinoid receptor 2 [11] = target: T2, Cannabinoid receptor 2; assay: Agonist activity at recombinant human CB2R expressed in CHOK1 cells assessed as inhibition of NKH477-stimulated intracellular cAMP levels after 30 mins by chemiluminescent detection based cAMP Hunter assay; type: functional, cell-based
Summary of the method: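 CHO-K1 cells overexpressing human CB2R, plated 30,000 cells/well, overnight 37 °C, 5% CO2. Compound dose-responses incubated 30 min at 37 °C with NKH-477 (25 µM) to stimulate adenylate cyclase. Enzyme fragment complementation chemiluminescence read. Normalised to NKH-477 alone as 100%; mean ± SEM of three independent experiments in triplicate.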

Mus musculus [12] = assay: Anti-colitis activity in Swiss albino mouse model of DSS-induced acute colitis assessed as colon length at 10 mg/kg, ip administrated for 7 days (reference value: 7.314 +/- 0.1143 cm); type: functional
Mus musculus [13] = assay: Anti-inflammatory activity in Swiss albino mouse model of DSS-induced acute colitis as IL1beta level in colon tissue at 10 mg/kg, ip administrated for 7 days by ELISA (reference value: 140.9 +/- 8.551 pg/mg); type: functional
Homo sapiens = organism: Homo sapiens; assay: Selectivity index, ratio of Ki for recombinant human CB1R expressed in HEK293 cell membranes to Ki for recombinant human CB2R expressed in HEK293 cell membranes; type: cell-based
Mus musculus [14] = assay: Anti-colitis activity in Swiss albino mouse model of DSS-induced acute colitis assessed as reduction in DSS-induced lymphoid hyperplasia in the sub-musoca in colon at 10 mg/kg, ip administrated for 7 days by H and E staining based light microscopic method; type: functional, organism-based; summary of the method: as §1
Cannabinoid receptor 1 [15] = target: T1, Cannabinoid receptor 1; assay: Antagonist activity at N-terminal Flag epitope tagged CB1 (unknown origin) expressed in HTLA cells assessed as decrease in CP55940-induced beta-arrestin recruitment pretreated with non-selective cannabinoid receptor agonist CP55940 for 30 mins and measured after 20 mins by Tango assay; type: cell-based
Mus musculus [16] = assay: Anti-colitis activity in Swiss albino mouse model of DSS-induced acute colitis assessed as disease activity index at 10 mg/kg, ip administrated for 7 days (reference value: 7.143 +/- 1.29); type: functional
Cannabinoid receptor 2 [17] = target: T2, Cannabinoid receptor 2; assay: Agonist activity at N-terminal Flag epitope tagged CB2 (unknown origin) expressed in HTLA cells assessed as increase of beta-arrestin recruitment by Tango assay; type: cell-based
Summary of the method: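 β-arrestin Tango assay: HTLA cells transfected overnight with GPCR tango constructs, plated at 15,000 cells/well in DMEM with 1% dFBS, recovered ≥6 h. Drugs in Tango buffer (20 mM HEPES, 1x HBSS, pH 7.40) added overnight, full concentration-response (maximum 30 µM). BrightGlo reagent, 20 min room temperature in dark, luminescence read.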

## CCCCCn1/c(=N/C(=O)c2cccc(C(F)(F)F)c2)sc2ccccc21
Cannabinoid receptor 1 [1]
  EC50: > 30000 nM
Cannabinoid receptor 2 [2]
  EC50: > 30000 nM
Mus musculus [3]
  Activity: 58.71 pg/mg
Mus musculus [4]
  Activity: Active
Mus musculus [5]
  Activity: inactive
Cannabinoid receptor 2 [6]
  Activity: Active
Mus musculus [7]
  Activity: Active
Cannabinoid receptor 1 [8]
  Activity: Active
Mus musculus [9]
  Activity: Active
Mus musculus [10]
  Activity: Active
Cannabinoid receptor 2 [11]
  EC50: 306 nM
Mus musculus [12]
  Activity: 6.729 cm
Mus musculus [13]
  Activity: 102.4 pg/mg
Homo sapiens
  Ratio Ki: 429
Mus musculus [14]
  Activity: Active
Cannabinoid receptor 1 [15]
  EC50: > 30000 nM
Mus musculus [16]
  Activity_index: 3.286
Cannabinoid receptor 2 [17]
  EC50: 129 nM
